# According to ChEMBL document CHEMBL4689842, “EUbOPEN Chemogenomics Library wave 1” (2021):
# Several values for one entry are separate records, joined by “and”; a condition that tells them apart may be missing. Equal values may be shown once.
# Tested on: HEK-293T
# Assay: Multiplex assay against HEK293T;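 as to Population Tubulin-Different-Phenotype (%): share of the cells with healthy nuclei that show this phenotype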
# Type: toxicity, cell-based
# Settings: human
# Procedure, shortened: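 Four dyes were applied at seeding to live cells: Hoechst33342, BioTracker Green Microtubule Cytoskeleton Dye, MitoTracker Red and Annexin V Alexa Fluor 680. Imaging after compound addition used a CQ1 microscope at 37°C and 5% CO2. CellPathfinder machine-learning gating then sorted cells into Hoechst high-intensity objects or normal cells, normal cells into healthy, pyknosed or fragmented nuclei, and pyknosed cells into mitotic or apoptotic, with tubulin, mitochondrial-mass and membrane-permeability phenotypes given as per cents of healthy-nucleus cells.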
# [1] = 12 h, 1 µM, compound concentration 1 uM, replicate 1
# [2] = 12 h, 1 µM, compound concentration 1 uM, replicate 2
# [3] = 12 h, 10 µM, compound concentration 10 uM, replicate 1
# [4] = 12 h, 10 µM, compound concentration 10 uM, replicate 2
# [5] = 24 h, 1 µM, compound concentration 1 uM, replicate 1
# [6] = 24 h, 1 µM, compound concentration 1 uM, replicate 2
# [7] = 24 h, 10 µM, compound concentration 10 uM, replicate 1
# [8] = 24 h, 10 µM, compound concentration 10 uM, replicate 2
# [9] = 48 h, 10 µM, compound concentration 10 uM, replicate 1
# [10] = 48 h, 10 µM, compound concentration 10 uM, replicate 2
smiles,measurement,setting,value
CN1CCN(C(=O)C(C)(C)c2ccc(C(=O)Nc3cn4cc(-c5cc(C(C)(C)C)cc(C(C)(C)C)c5)ccc4n3)cc2)CC1 [T3-CLK-N],Population Apoptotic (%),[1],14%
same,Population Fragmented Nuclei (%),[1],15%
same,Population Healthy Nuclei (%),[1],58%
same,Population Hoechst High Intensity Objects (%),[1],12%
same,Population Membrane Permeable-Phenotype (%),[1],5%
same,Population Mitochondria Different-Phenotype (%),[1],7%
same,Population Mitotic Cells (%),[1],85%
same,Population Normal (%),[1],87%
same,Population Pyknosed Nuclei (%),[1],25%
same,Population Tubulin-Different-Phenotype (%),[1],9%
same,Total Cell Count,[1],642
same,Population Apoptotic (%),[2],10%
same,Population Fragmented Nuclei (%),[2],6%
same,Population Healthy Nuclei (%),[2],84%
same,Population Hoechst High Intensity Objects (%),[2],2%
same,Population Membrane Permeable-Phenotype (%),[2],4%
same,Population Mitochondria Different-Phenotype (%),[2],13%
same,Population Mitotic Cells (%),[2],89%
same,Population Normal (%),[2],97%
same,Population Pyknosed Nuclei (%),[2],9%
same,Population Tubulin-Different-Phenotype (%),[2],21%
same,Total Cell Count,[2],1407
same,Population Apoptotic (%),[3],21%
same,Population Fragmented Nuclei (%),[3],16%
same,Population Healthy Nuclei (%),[3],46%
same,Population Hoechst High Intensity Objects (%),[3],18%
same,Population Membrane Permeable-Phenotype (%),[3],11%
same,Population Mitochondria Different-Phenotype (%),[3],13%
same,Population Mitotic Cells (%),[3],78%
same,Population Normal (%),[3],81%
same,Population Pyknosed Nuclei (%),[3],36%
same,Population Tubulin-Different-Phenotype (%),[3],30%
same,Total Cell Count,[3],631
same,Population Apoptotic (%),[4],23%
same,Population Fragmented Nuclei (%),[4],3%
same,Population Healthy Nuclei (%),[4],80%
same,Population Hoechst High Intensity Objects (%),[4],4%
same,Population Membrane Permeable-Phenotype (%),[4],4%
same,Population Mitochondria Different-Phenotype (%),[4],26%
same,Population Mitotic Cells (%),[4],76%
same,Population Normal (%),[4],95%
same,Population Pyknosed Nuclei (%),[4],15%
same,Population Tubulin-Different-Phenotype (%),[4],63%
same,Total Cell Count,[4],884
same,Population Apoptotic (%),[5],16%
same,Population Fragmented Nuclei (%),[5],12%
same,Population Healthy Nuclei (%),[5],76%
same,Population Hoechst High Intensity Objects (%),[5],10%
same,Population Membrane Permeable-Phenotype (%),[5],14%
same,Population Mitochondria Different-Phenotype (%),[5],5%
same,Population Mitotic Cells (%),[5],83%
same,Population Normal (%),[5],89%
same,Population Pyknosed Nuclei (%),[5],10%
same,Population Tubulin-Different-Phenotype (%),[5],19%
same,Total Cell Count,[5],686
same,Population Apoptotic (%),[6],4%
same,Population Fragmented Nuclei (%),[6],10%
same,Population Healthy Nuclei (%),[6],84%
same,Population Hoechst High Intensity Objects (%),[6],4%
same,Population Membrane Permeable-Phenotype (%),[6],9%
same,Population Mitochondria Different-Phenotype (%),[6],8%
same,Population Mitotic Cells (%),[6],95%
same,Population Normal (%),[6],95%
same,Population Pyknosed Nuclei (%),[6],5%
same,Population Tubulin-Different-Phenotype (%),[6],40%
same,Total Cell Count,[6],1792
same,Population Apoptotic (%),[7],27%
same,Population Fragmented Nuclei (%),[7],20%
same,Population Healthy Nuclei (%),[7],46%
same,Population Hoechst High Intensity Objects (%),[7],21%
same,Population Membrane Permeable-Phenotype (%),[7],8%
same,Population Mitochondria Different-Phenotype (%),[7],23%
same,Population Mitotic Cells (%),[7],72%
same,Population Normal (%),[7],78%
same,Population Pyknosed Nuclei (%),[7],33%
same,Population Tubulin-Different-Phenotype (%),[7],56%
same,Total Cell Count,[7],614
same,Population Apoptotic (%),[8],17%
same,Population Fragmented Nuclei (%),[8],4%
same,Population Healthy Nuclei (%),[8],88%
same,Population Hoechst High Intensity Objects (%),[8],3%
same,Population Membrane Permeable-Phenotype (%),[8],7%
same,Population Mitochondria Different-Phenotype (%),[8],37%
same,Population Mitotic Cells (%),[8],82%
same,Population Normal (%),[8],96%
same,Population Pyknosed Nuclei (%),[8],6%
same,Population Tubulin-Different-Phenotype (%),[8],82%
same,Total Cell Count,[8],947
CN1CCN(C(=O)C(C)(C)c2ccc(C(=O)Nc3cn4cc(-c5ccncc5)ccc4n3)cc2)CC1 [T3-CLK],Population Hoechst High Intensity Objects (%),[3],16% and 14% and 10%
same,Population Membrane Permeable-Phenotype (%),[3],6% and 17%
same,Population Normal (%),[3],83% and 85% and 89%
same,Population Pyknosed Nuclei (%),[3],24% and 27%
same,Population Fragmented Nuclei (%),[4],4% and 3% and 6%
same,Population Hoechst High Intensity Objects (%),[4],7% and 4%
same,Population Membrane Permeable-Phenotype (%),[4],10% and 5%
same,Population Mitotic Cells (%),[4],49% and 79% and 91%
same,Population Normal (%),[4],92% and 95%
same,Population Tubulin-Different-Phenotype (%),[4],89% and 85% and 39%
same,Population Fragmented Nuclei (%),[7],15% and 17% and 6%
same,Population Hoechst High Intensity Objects (%),[7],18% and 17% and 6%
same,Population Membrane Permeable-Phenotype (%),[7],9% and 11% and 13%
same,Population Normal (%),[7],81% and 82% and 93%
same,Population Tubulin-Different-Phenotype (%),[7],100% and 76% and 34%
same,Population Fragmented Nuclei (%),[8],4% and 7%
same,Population Membrane Permeable-Phenotype (%),[8],14% and 16% and 8%
same,Population Normal (%),[8],91% and 97% and 94%
same,Population Tubulin-Different-Phenotype (%),[8],91% and 70% and 94%
same,Population Apoptotic (%),[9],92%
same,Population Fragmented Nuclei (%),[9],19%
same,Population Healthy Nuclei (%),[9],10%
same,Population Hoechst High Intensity Objects (%),[9],18%
same,Population Membrane Permeable-Phenotype (%),[9],0%
same,Population Mitochondria Different-Phenotype (%),[9],94%
same,Population Mitotic Cells (%),[9],7%
same,Population Normal (%),[9],81%
same,Population Pyknosed Nuclei (%),[9],70%
same,Population Tubulin-Different-Phenotype (%),[9],77%
same,Total Cell Count,[9],216
same,Population Apoptotic (%),[10],91%
same,Population Fragmented Nuclei (%),[10],7%
same,Population Healthy Nuclei (%),[10],17%
same,Population Hoechst High Intensity Objects (%),[10],4%
same,Population Membrane Permeable-Phenotype (%),[10],12%
same,Population Mitochondria Different-Phenotype (%),[10],79%
same,Population Mitotic Cells (%),[10],8%
same,Population Normal (%),[10],95%
same,Population Pyknosed Nuclei (%),[10],75%
same,Population Tubulin-Different-Phenotype (%),[10],87%
same,Total Cell Count,[10],142
